ChEMBL document CHEMBL3352487, “Synthesis, antibacterial activity, and biological evaluation of formyl hydroxyamino derivatives as novel potent peptide deformylase inhibitors against drug-resistant bacteria” (Eur J Med Chem, 2014)
Values after ≈ are worked out from the molar mass of the structure shown.

What was measured:
[1] = AUC (0 to t) in Sprague-Dawley rat at 25 mg/kg, po; format: ADME, organism-based; parameters: dose 25 mg/kg, route oral; conditions: plasma
[2] = tested on: Staphylococcus epidermidis; assay: Antimicrobial activity against Staphylococcus epidermidis after 24 hrs by broth microdilution method; format: functional
How it was run: (§1)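 Broth microdilution following NCCLS M7-A4; ATCC strains and clinical isolates from a provincial hospital.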

[3] = Cmax in Sprague-Dawley rat at 25 mg/kg, po; format: ADME, organism-based; parameters: dose 25 mg/kg, route oral; conditions: in vivo
[4] = Stability of the compound in artificial gastric juice measured every 2 hrs for 12 hrs by HPLC analysis; format: ADME; conditions: simulated gi fluid
[5] = Protein binding in CD1 mouse plasma at 2 uM by equilibrium dialysis; format: ADME, cell-free; conditions: read-out: PPB (converted)
Staphylococcus aureus [6] = assay: Antimicrobial activity against Staphylococcus aureus isolate RN1030 after 24 hrs by broth microdilution method; format: functional; conditions: isolate RN1030, 24 h
How it was run: (§2)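 Broth microdilution following NCCLS M7-A4, using ATCC strains and clinical isolates from a provincial hospital.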

Staphylococcus aureus [7] = assay: Antimicrobial activity against Staphylococcus aureus isolate CL 1033 after 24 hrs by broth microdilution method; format: functional; conditions: isolate CL 1033, 24 h; how it was run: as §1
Staphylococcus aureus [8] = assay: Antimicrobial activity against Staphylococcus aureus isolate MILES HALL after 24 hrs by broth microdilution method; format: functional; how it was run: as §2
Staphylococcus aureus [9] = assay: Antimicrobial activity against Staphylococcus aureus MRSA08-12 in peritonitis mouse model assessed as mortality of host at 2.5 mg/kg, iv as single dose relative to control; format: functional
How it was run: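 KM outbred mice (20–25 g) inoculated intraperitoneally with a 90-to-100%-lethal dose (5 × 10^7 CFU/mL) of MRSA08-12 in 0.5 mL brain heart infusion broth with 5% mucin. Single i.v. dose in 20% DMSO, 0.1 mL; doses 1.25–20 mg/kg, 10 mice per dose. Cumulative mortality tracked daily for 14 days; ED50 by Bliss's method.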

Moraxella catarrhalis = assay: Antimicrobial activity against Moraxella catarrhalis 1502 after 24 hrs by broth microdilution method; format: functional; conditions: Moraxella catarrhalis, 1502, 24 h; how it was run: as §1
Mus musculus [10] = assay: Acute toxicity in KM mouse assessed as liver abnormality at 250 mg/kg, iv measured for 14 days by necropsy; format: organism-based; parameters: dose 250 mg/kg, route intravenous; conditions: in vivo, 336 h
How it was run: (§3)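 Outbred KM mice (SPF, 20–25 g; nine male, ten female) given a single tail-vein injection of 100 or 250 mg/kg in PBS pH 6.5 with 20% DMSO over about 60 s. Behaviour, weight, coat colour, anal temperature, food and water intake, and urine and stool weight followed for 14 days. On day 14, gross necropsy of skin, lungs, heart, liver, kidneys and spleen.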

Streptococcus pyogenes = assay: Antimicrobial activity against Streptococcus pyogenes 1307006P after 24 hrs by broth microdilution method; format: functional; how it was run: as §1
[11] = Drug recovery in CD1 mouse plasma at 2 uM by equilibrium dialysis; format: ADME, cell-free; conditions: read-out: Drug recovery
How it was run: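 Pooled CD-1 mouse plasma spiked to 2 µM final, equilibrium dialysis in triplicate against 100 mM PBS pH 7.4, 4 h at 37 °C with rotation; matrix-matched samples acetonitrile-precipitated, LC-MS/MS with internal standards. Unbound = free/total ×100; recovery = (free+total)/pre-dialysis ×100.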

Mus musculus [12] = assay: Acute toxicity in KM mouse assessed as kidney abnormality at 250 mg/kg, iv measured for 14 days by necropsy; format: organism-based; parameters: dose 250 mg/kg, route intravenous; conditions: in vivo, 336 h; how it was run: as §3
[13] = Oral bioavailability in Sprague-Dawley rat at 25 mg/kg; format: ADME, organism-based; conditions: in vivo
Staphylococcus aureus [14] = assay: Antimicrobial activity against Staphylococcus aureus isolate 68/8684 after 24 hrs by broth microdilution method; format: functional; conditions: isolate 68/8684, 24 h; how it was run: as §1
hERG (KCNH2) = hERG (KCNH2) (Homo sapiens, UniProt Q12809); assay: Inhibition of human ERG at 1 uM
Staphylococcus aureus [15] = assay: Antimicrobial activity against Staphylococcus aureus isolate PAV 5 after 24 hrs by broth microdilution method; format: functional; conditions: isolate PAV 5, 24 h; how it was run: as §1
Staphylococcus aureus [16] = assay: Antimicrobial activity against Staphylococcus aureus isolate Ealing 32 after 24 hrs by broth microdilution method; format: functional; conditions: isolate Ealing 32, 24 h; how it was run: as §1
Mus musculus [17] = assay: Acute toxicity in KM mouse assessed as spleen abnormality at 250 mg/kg, iv measured for 14 days by necropsy; format: organism-based; parameters: dose 250 mg/kg, route intravenous; conditions: in vivo, 336 h; how it was run: as §3
Staphylococcus aureus [18] = assay: Antimicrobial activity against Staphylococcus aureus isolate NEQAS 4158 after 24 hrs by broth microdilution method; format: functional; conditions: isolate NEQAS 4158, 24 h; how it was run: as §1
Staphylococcus aureus [19] = assay: Antimicrobial activity against Staphylococcus aureus isolate RN4220 pmz1 after 24 hrs by broth microdilution method; format: functional; conditions: isolate RN4220 pmz1, 24 h; how it was run: as §2
[20] = AUC (0 to infinity) in Sprague-Dawley rat at 5 mg/kg, iv; format: ADME, organism-based; parameters: time infinity, dose 5 mg/kg, route intravenous; conditions: plasma
Staphylococcus aureus [21] = assay: Antimicrobial activity against Staphylococcus aureus isolate 929035 after 24 hrs by broth microdilution method; format: functional; conditions: isolate 929035, 24 h; how it was run: as §1
[22] = Tmax in Sprague-Dawley rat at 25 mg/kg, po; format: ADME, organism-based; parameters: dose 25 mg/kg, route oral; conditions: in vivo
Mus musculus [23] = assay: Acute toxicity in KM mouse assessed as skin abnormality at 250 mg/kg, iv measured for 14 days by necropsy; format: organism-based; parameters: dose 250 mg/kg, route intravenous; conditions: in vivo, 336 h; how it was run: as §3
Staphylococcus aureus [24] = assay: Antimicrobial activity against Staphylococcus aureus MRSA08-12 in peritonitis mouse model assessed as mortality of host at 10 mg/kg, iv as single dose relative to control; format: functional
How it was run: (§4)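 Outbred KM mice (20–25 g) infected i.p. with a 90–100% lethal dose (5 × 10^7 CFU/mL) in 0.5 mL brain heart infusion broth with 5% mucin. Single i.v. dose of 1.25–20 mg/kg in 20% DMSO, 0.1 mL. Ten mice per dose; daily monitoring for 14 days; ED50 from cumulative mortality by Bliss's method.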

Staphylococcus aureus [25] = assay: Antimicrobial activity against Staphylococcus aureus isolate 934387 after 24 hrs by broth microdilution method; format: functional; conditions: isolate 934387, 24 h; how it was run: as §2
[26] = AUC (0 to t) in Sprague-Dawley rat at 5 mg/kg, iv; format: ADME, organism-based; parameters: dose 5 mg/kg, route intravenous; conditions: plasma
[27] = Acute toxicity in iv dosed KM mouse measured for 14 days; format: organism-based; conditions: in vivo
How it was run: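 Outbred KM mice (SPF, 20–25 g; nine male, ten female) given a single tail-vein i.v. dose of 100 or 250 mg/kg, formulated in PBS pH 6.5 containing 20% DMSO. Behaviour, weight, coat, anal temperature, food and water intake, and excreta monitored daily for 14 days, then necropsy.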

Staphylococcus aureus [28] = assay: Antimicrobial activity against Staphylococcus aureus isolate F89 after 24 hrs by broth microdilution method; format: functional; conditions: isolate F89, 24 h; how it was run: as §1
Staphylococcus aureus [29] = assay: Antimicrobial activity against Staphylococcus aureus isolate Smith ATCC 13709 after 24 hrs by broth microdilution method; format: functional; conditions: isolate Smith ATCC 13709, 24 h; how it was run: as §2
Haemophilus influenzae = assay: Antimicrobial activity against AcrA-deficient Haemophilus influenzae H128 after 24 hrs by broth microdilution method; format: functional; conditions: H128, 24 h; how it was run: as §1
Staphylococcus aureus [30] = assay: Antimicrobial activity against Staphylococcus aureus MRSA08-12 in peritonitis mouse model assessed as mortality of host at 20 mg/kg, iv as single dose relative to control; format: functional; how it was run: as §4
Mus musculus [31] = assay: Acute toxicity in KM mouse assessed as lung abnormality at 250 mg/kg, iv measured for 14 days by necropsy; format: organism-based; parameters: dose 250 mg/kg, route intravenous; conditions: in vivo, 336 h; how it was run: as §3
Staphylococcus aureus [32] = assay: Antimicrobial activity against Staphylococcus aureus isolate MN 1255 after 24 hrs by broth microdilution method; format: functional; conditions: isolate MN 1255, 24 h; how it was run: as §1
[33] = Mean residence time (0 to t) in Sprague-Dawley rat at 5 mg/kg, iv; format: ADME, organism-based; parameters: dose 5 mg/kg, route intravenous; conditions: in vivo

Chain of hERG (KCNH2) (Q12809 whole entry): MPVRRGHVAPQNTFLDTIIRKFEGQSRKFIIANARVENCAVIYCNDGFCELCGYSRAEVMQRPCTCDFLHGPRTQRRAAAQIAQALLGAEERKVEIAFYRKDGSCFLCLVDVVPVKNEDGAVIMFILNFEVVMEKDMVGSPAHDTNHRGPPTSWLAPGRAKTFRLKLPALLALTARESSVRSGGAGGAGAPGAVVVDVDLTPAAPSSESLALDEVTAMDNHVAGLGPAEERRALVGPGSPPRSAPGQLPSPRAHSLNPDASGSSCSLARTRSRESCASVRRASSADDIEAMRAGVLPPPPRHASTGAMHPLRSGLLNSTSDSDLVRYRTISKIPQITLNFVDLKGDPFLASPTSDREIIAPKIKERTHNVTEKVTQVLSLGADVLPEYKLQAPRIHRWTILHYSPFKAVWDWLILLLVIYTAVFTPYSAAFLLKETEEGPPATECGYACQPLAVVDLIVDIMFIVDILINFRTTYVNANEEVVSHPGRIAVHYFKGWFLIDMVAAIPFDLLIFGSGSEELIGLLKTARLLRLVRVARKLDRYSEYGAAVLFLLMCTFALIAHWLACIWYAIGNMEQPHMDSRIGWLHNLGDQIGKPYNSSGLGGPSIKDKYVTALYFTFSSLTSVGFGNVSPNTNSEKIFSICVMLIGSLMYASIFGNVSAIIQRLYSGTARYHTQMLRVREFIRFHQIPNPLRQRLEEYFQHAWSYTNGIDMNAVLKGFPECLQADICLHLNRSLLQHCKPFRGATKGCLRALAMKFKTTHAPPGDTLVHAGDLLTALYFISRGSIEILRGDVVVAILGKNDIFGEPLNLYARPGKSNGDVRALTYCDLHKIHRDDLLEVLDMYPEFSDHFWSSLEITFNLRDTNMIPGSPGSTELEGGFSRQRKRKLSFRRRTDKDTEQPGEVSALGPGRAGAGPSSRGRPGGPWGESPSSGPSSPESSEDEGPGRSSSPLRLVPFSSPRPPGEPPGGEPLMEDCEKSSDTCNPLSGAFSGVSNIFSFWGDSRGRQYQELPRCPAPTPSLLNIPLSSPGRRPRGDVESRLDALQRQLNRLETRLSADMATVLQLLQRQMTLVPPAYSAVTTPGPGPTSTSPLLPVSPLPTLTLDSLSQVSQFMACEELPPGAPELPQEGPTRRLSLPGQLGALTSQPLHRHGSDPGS

## CCCC[C@H](CN(O)C=O)C(=O)N1CC=C[C@H]1C(=O)Nc1ccc(F)c[n+]1[O-]
[1]
  AUC(0-t): 3320 ng·h/mL
[2]
  MIC: 1 µg/mL (≈ 2.54 µM)
[3]
  Cmax: 1390 ng/mL
[4]
  Stability: Stable
[5]
  fraction unbound at 2 µM: 0.467
Staphylococcus aureus [6]
  MIC: 0.5 µg/mL (≈ 1.27 µM)
Staphylococcus aureus [7]
  MIC: 1 µg/mL (≈ 2.54 µM)
Staphylococcus aureus [8]
  MIC: 0.5 µg/mL (≈ 1.27 µM)
Staphylococcus aureus [9]
  mortality at 2.5 mg/kg: 80%
Moraxella catarrhalis
  MIC: ≤ 0.06 µg/mL
Mus musculus [10]
  Activity: Non-toxic
Streptococcus pyogenes
  MIC: 2 µg/mL (≈ 5.07 µM)
[11]
  recovery at 2 µM: 91.2%
Mus musculus [12]
  Activity: Non-toxic
[13]
  bioavailability: 34.6%
Staphylococcus aureus [14]
  MIC: > 16 µg/mL
hERG (KCNH2)
  inhibition at 1 µM: 4.55%
Staphylococcus aureus [15]
  MIC: 1 µg/mL (≈ 2.54 µM)
Staphylococcus aureus [16]
  MIC: 0.25 µg/mL (≈ 0.634 µM)
Mus musculus [17]
  Activity: Non-toxic
Staphylococcus aureus [18]
  MIC: 1 µg/mL (≈ 2.54 µM)
Staphylococcus aureus [19]
  MIC: 0.5 µg/mL (≈ 1.27 µM)
[20]
  AUC(0-inf): 1960 ng·h/mL
Staphylococcus aureus [21]
  MIC: 1 µg/mL (≈ 2.54 µM)
[22]
  Tmax: 41.3 min
Mus musculus [23]
  Activity: Non-toxic
Staphylococcus aureus [24]
  mortality at 10 mg/kg: 30%
Staphylococcus aureus [25]
  MIC: 0.5 µg/mL (≈ 1.27 µM)
[26]
  AUC(0-t): 1950 ng·h/mL
[27]
  LD50 at 336 h: > 250 mg/kg
Staphylococcus aureus [28]
  MIC: 1 µg/mL (≈ 2.54 µM)
Staphylococcus aureus [29]
  MIC: 0.25 µg/mL (≈ 0.634 µM)
Haemophilus influenzae
  MIC: ≤ 0.06 µg/mL
Staphylococcus aureus [30]
  mortality at 20 mg/kg: 10%
Mus musculus [31]
  Activity: Non-toxic
Staphylococcus aureus [32]
  MIC: 0.25 µg/mL (≈ 0.634 µM)
[33]
  MRT last: 33.8 min
